Assay results published in ChEMBL document CHEMBL1139898, “Structural effects on the phosphorylation of 3-substituted 1-beta-D-ribofuranosyl-1,2,4-triazoles by human adenosine kinase” (Bioorg Med Chem Lett, 2007).
Calls of active or inactive are those of the source. The calls are words filed in the database; no cut-off is given here.

Columns and labels:
[1] = target: Adenosine kinase (Homo sapiens) (UniProt P55263); test: Inhibition of human adenosine kinase ribavirin phosphorylation activity
Procedure, shortened: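 Human adenosine kinase (clone 20-1) in Hepes pH 6.0 buffer with KCl, MgCl₂, 1 mM ATP, BSA, deoxycoformycin at 37 °C; 0.1 μM ribavirin initial substrate with test compound at 400 μM; ribavirin monophosphate formation followed by timed aliquots, acid quench and anion-exchange HPLC with UV detection.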

[2] = target: Adenosine kinase (Homo sapiens) (UniProt P55263); test: Specific activity of human adenosine kinase
Procedure, shortened: (§1)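 Aliquots at 0, 1, 2, 4 h quenched with perchloric acid, neutralized, monophosphate resolved by anion-exchange HPLC (ammonium phosphate gradient), UV at λmax; conversion kept <10%, linear.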

[3] = target: Adenosine kinase (Homo sapiens) (UniProt P55263); test: Activity of human adenosine kinase relative to ribavirin; design: concentration or dose not given beside the values; procedure, shortened: as §1

Chain of Adenosine kinase (Homo sapiens) (P55263 2-362 limits assumed): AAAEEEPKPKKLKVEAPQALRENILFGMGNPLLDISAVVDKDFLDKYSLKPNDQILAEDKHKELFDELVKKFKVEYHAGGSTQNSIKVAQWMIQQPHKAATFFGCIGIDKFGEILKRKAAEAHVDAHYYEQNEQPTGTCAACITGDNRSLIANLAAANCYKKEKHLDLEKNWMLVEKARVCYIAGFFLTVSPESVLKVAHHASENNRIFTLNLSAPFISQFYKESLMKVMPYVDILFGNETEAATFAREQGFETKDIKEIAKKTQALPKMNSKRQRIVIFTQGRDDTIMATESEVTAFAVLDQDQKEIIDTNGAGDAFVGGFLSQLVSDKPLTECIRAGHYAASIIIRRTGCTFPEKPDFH

In the case of CC(=O)Nc1ncn([C@@H]2O[C@H](CO)[C@@H](O)[C@H]2O)n1, the Activity [1] is reported as “inactive”, the Activity [2] is reported as < 4 nmol/mg/h and the Activity [3] is reported as < 2%.

For CNC(=O)c1ncn([C@@H]2O[C@H](CO)[C@@H](O)[C@H]2O)n1, the Activity [1] was “inactive”, the Activity [2] was 19 nmol/mg/h and the Activity [3] was 9%.

In the case of C/N=C(/N)c1ncn([C@@H]2O[C@H](CO)[C@@H](O)[C@H]2O)n1, the Activity [1] is reported as “inactive”, the Activity [2] is reported as 11 nmol/mg/h and the Activity [3] is reported as 5%.

For O=[N+]([O-])c1ncn([C@@H]2O[C@H](CO)[C@@H](O)[C@H]2O)n1, the Activity [1] was “inactive”, the Activity [2] was 36 nmol/mg/h and the Activity [3] was 18%.

In the case of O=C(O)c1ncn([C@@H]2O[C@H](CO)[C@@H](O)[C@H]2O)n1, the Activity [1] is reported as “inactive”, the Activity [2] is reported as < 4 nmol/mg/h and the Activity [3] is reported as < 2%.

In the case of CC(=O)c1ncn([C@@H]2O[C@H](CO)[C@@H](O)[C@H]2O)n1, the Activity [1] is reported as “inactive”, the Activity [2] is reported as 20 nmol/mg/h and the Activity [3] is reported as 10%.

In the case of COC(=N)c1ncn([C@@H]2O[C@H](CO)[C@@H](O)[C@H]2O)n1, the Activity [1] is reported as “inactive”, the Activity [2] is reported as < 4 nmol/mg/h and the Activity [3] is reported as < 2%.

Work on NC(=O)c1ncn([C@@H]2O[C@H](CO)[C@@H](O)[C@H]2O)n1 yielded an Activity [2] of 203 nmol/mg/h.
